Ends that are not written are not given here. Peptide text beside a SMILES is read from it. * marks the point of attachment. Palmitoyl = CCCCCCCCCCCCCCCC(=O)*; Myristoyl = CCCCCCCCCCCCCC(=O)*
How the values were obtained:
[1] = molecular target: T1, recombinant GIPC PDZ (Homo sapiens, UniProt O14908); test: Surface plasmon resonance binding to recombinant GIPC PDZ
T1 sequence (O14908 133-213 limits assumed): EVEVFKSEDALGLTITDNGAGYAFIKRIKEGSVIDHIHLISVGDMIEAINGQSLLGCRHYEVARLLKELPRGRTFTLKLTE
Procedure, shortened: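 Recombinant GIPC PDZ was amine-coupled to a CM5 chip with NHS/EDC at pH 5.5, the optimum found by pH scouting. Lipidated peptide analyte was diluted in HBS-EP from 10×Kd to 0.1×Kd. Runs used the instrument's kinetic/affinity workflow, and Kd was derived from sensorgram analysis.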

[2] = system: ASPC-1 cells; test: Thymidine incorporation; assay type: cell-based, human; conditions: for anti-proliferative activity, screening of lipidated peptides: ASPC-1 cells, [3H] thymidine incorporation, Figure 3A
Procedure, shortened: (§1)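 About 2×10⁴ cells per well in 24-well plates were cultured with peptides, including a palmitoylated scrambled-sequence control, for the indicated time. Media were RPMI-1640 with 10% FBS for ASPC-1 and DMEM with 10% FBS for MiaPaca-2. [³H]thymidine was then added for 4 h. Cells were washed in ice-cold PBS, fixed in chilled methanol and lysed in 0.1 N NaOH, and TCA-precipitable radioactivity was counted. Error bars are SD; t-test.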

[3] = system: Endoglin-GIPC interaction; test: Immunoprecipitation of endoglin-GIPC interaction; assay type: cell-based, human; conditions: ASPC-1 and MiaPaca-2 cell lines, Figure 3B
[4] = system: Smad-1/5 phosphorylation; test: Western blot of Smad phosphorylation and expression; assay type: cell-based, human; conditions: Figure 5B
Procedure, shortened: (§2)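 Whole-cell lysates were made in NP-40 buffer with protease and phosphatase inhibitors and cleared at 12,000 rpm for 10 min at 4 °C. Proteins were separated by SDS-PAGE, transferred to PVDF, immunoblotted and detected by chemiluminescence. Cells were harvested at 70–80% confluence.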

[5] = system: MiaPaca-2 cells; test: Thymidine incorporation; assay type: cell-based, human; conditions: MiaPaca-2, AP1063 as control, Figure 3D
Procedure, shortened: as §1

[6] = system: Id-1, E-cadherin expression; test: Western blot of differentiation markers; assay type: cell-based, human; conditions: Figure 6B
Procedure, shortened: as §2

[7] = system: subcutaneous ASPC-1 tumor; test: Subcutaneous ASPC-1 tumor model, intratumoral peptide injection; assay type: in vivo, SCID mice; conditions: subcutaneous ASPC-1 model, compared to AP1063, Supplementary Figure S2
Procedure, shortened: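 Male SCID mice aged 6–8 weeks received 5×10⁶ ASPC-1 cells in 100 μl PBS subcutaneously in the right flank. After 9 days they were randomized (n=7 per group) to daily intratumoral peptide at 500 μg/mouse/day in PBS containing 80% DMSO for 3 weeks; comparator was a scrambled palmitoylated peptide. Tumors were fixed in 10% neutral buffered formalin for 24 h, paraffin-embedded and immunostained (DAB, hematoxylin counterstain). t-test.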

[8] = molecular target: T2, Endoglin C-terminal peptide AP1013 (N-myristoyl-PCSTSSMA) (Homo sapiens); test: SPR
T2 chain: Myristoyl-PCSTSSMA

**Q.** With `CCCCCCCCCCCCCC(=O)N1CCC[C@H]1C(=O)N[C@@H](CS)C(=O)N[C@@H](CO)C(=O)N[C@H](C(=O)N[C@@H](CO)C(=O)N[C@@H](CO)C(=O)N[C@@H](CCSC)C(=O)N[C@@H](C)C(=O)O)[C@@H](C)O` [AP1013, Myristoyl-PCSTSSMA] (Myristoyl-PCSTSSMA-OH) as the molecule, how does the Kd [1] read?
**A.** The Kd was 7.1 ± 2.8 µM.

**Q.** Ac-PCSTSSMA [AP1030] was tested. Which “anti-proliferative activity, screening of lipidated peptides” value (shortened to “anti-proliferative activity, screening”) [2] did it give?
**A.** Its value is “ineffective”.

**Q.** Palmitoyl-PCSTSSMA [AP1032] was tested. Which “inhibition of endoglin-GIPC interaction” value [3] did it give?
**A.** Its value is “effectively inhibited endoglin-GIPC interaction”.

**Q.** And the Smad-1/5 phosphorylation [4]?
**A.** The Smad-1/5 phosphorylation was “clearly inhibits”.

**Q.** And the “expressions of Smad1 and Smad 2” value [4]?
**A.** The value was “also inhibited”.

**Q.** And the inhibition of proliferation [5]?
**A.** The inhibition of proliferation was “inhibited proliferation”.

**Q.** And the Id-1 expression ([6]; ASPC-1 and MiaPaca-2, 100 μmol/L peptide)?
**A.** The Id-1 expression was “inhibited Id-1 expression”.

**Q.** And the E-cadherin expression ([6]; Western blot, 100 μmol/L peptide)?
**A.** Its E-cadherin expression is “did not significantly increase”.

**Q.** What about the inhibition of proliferation ([2]; ASPC-1, AP1063 as control, Figure 3C) of the same molecule?
**A.** The inhibition of proliferation was “inhibited proliferation”.

**Q.** What about the “anti-proliferative activity, screening” value [2] of the same molecule?
**A.** The value was “highest anti-proliferative activity”.

**Q.** And the “microvessel density (MVD)” value [7]?
**A.** Its value is “significant decrease in MVD”.

**Q.** What about the necrotic area [7] of the same molecule?
**A.** The necrotic area was “increased necrotic area”.

**Q.** Palmitoyl-SMTSCAPS [AP1063] was tested. Which “inhibition of endoglin-GIPC interaction” value [3] did it give?
**A.** Its value is “could not”.

**Q.** With “myristoyl-PCSTSS[K(εN-benzoyl)]A [AP1035]” as the molecule, how does the “anti-proliferative activity, screening” value [2] read?
**A.** The value was “not superior to the corresponding non-modified AP1013”.

**Q.** Which “anti-proliferative activity, screening” value [2] does the source give for “myristoyl-PCST[K(εN-benzoyl)]SMA [AP1036]” here?
**A.** The value was “not superior to the corresponding non-modified AP1013”.

B1: GIPC PDZ domain PDZ (protein)
chain: EVEVFKSEDALGLTITDNGAGYAFIKRIKEGSVIDHIHLISVGDMIEAINGQSLLGCRHYEVARLLKELPRGRTFTLKLTE
**Q.** B1 was tested. Which Kd [8] did it give?
**A.** The Kd was 7.1 µM.
